The source of these data is ChEMBL document CHEMBL4425094, “Novel Benzo[a]quinolizidine Analogs Induce Cancer Cell Death through Paraptosis and Apoptosis” (J Med Chem, 2016).

For one assay, the system named is MDA-MB-231. Nature of the assay: Cytotoxicity against human MDA-MB-231 cells assessed as cell growth inhibition after 24 hrs by MTT assay. The assay is classed as functional, cell-based. Conditions: MDA-MB-231, 24 h. Put shortly:
(§1)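 Cells seeded 24 h in RPMI 1640 + 10% FBS. RWPE-1 was kept in K-SFM with bovine pituitary extract and EGF. Cells then exposed to compounds for 24 h at 37 °C, 5% CO2, with DMSO vehicle and docetaxel as positive control. MTT added for 4 h, absorbance read at 570 nm. Triplicate runs, IC50 reported as mean of three experiments.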

Another assay deals with HeLa. The assay is described as follows: Cytotoxicity against human HeLa cells assessed as cell growth inhibition after 24 hrs by MTT assay. The assay is classed as functional, cell-based. In a few lines:
as §1

The next assay deals with K562. Nature of the assay: Cytotoxicity against human K562 cells assessed as cell growth inhibition after 24 hrs by MTT assay. Particulars: K562, 24 h. The assay is classed as functional, cell-based. In a few lines:
as §1
(In general: Tetrazolium dyes change colour on reduction, which living cells bring about.)

A further assay relates to PC-3. Nature of the assay: Cytotoxicity against human PC3 cells assessed as cell growth inhibition after 24 hrs by MTT assay. The assay is classed as functional, cell-based. Conditions: PC-3, 24 h. Put shortly:
as §1

The test system of a further assay is DU-145. Nature of the assay: Cytotoxicity against human DU145 cells assessed as cell growth inhibition after 24 hrs by MTT assay. Conditions: DU-145, 24 h. The class given is functional, cell-based. Put shortly: as §1
The next assay has as its system MCF7. Nature of the assay: Cytotoxicity against human MCF7 cells assessed as cell growth inhibition after 24 hrs by MTT assay. The class given is functional, cell-based. Conditions: MCF7, 24 h. In a few lines:
as §1

The subject of another assay is RWPE-1. Nature of the assay: Cytotoxicity against human RWPE1 cells assessed as cell growth inhibition after 24 hrs by MTT assay. The class given is cell-based. Particulars: RWPE-1, 24 h. Put shortly:
as §1

Broadly, the IC50 is the midpoint of a concentration-inhibition curve. Take `C[C@@H]1C[C@@H](O)C[C@H]2c3cc(OCc4ccccc4)c(OCc4ccccc4)cc3CCN12`: the IC50 with MDA-MB-231 was 1.15 µM; in the assay on HeLa, 2.66 µM; in the assay with K562, 1.52 µM; in the assay on PC-3 it was 2.81 µM; in the assay with DU-145 it was 2.18 µM; with MCF7 it was 2.2 µM. Also, in the assay on RWPE-1, the half-inhibitory concentration (IC50) was 1.84 µM.

In the case of `COc1ccc([C@@H]2CC(=O)C[C@H]3c4cc(OCc5cc(F)cc(F)c5)c(OCc5cc(F)cc(F)c5)cc4CCN23)cc1OC` (relative stereo), the IC50 in the assay with MDA-MB-231, in the assay with HeLa, in the assay on K562, in the assay on PC-3, with DU-145 and in the assay with MCF7 was over 20 µM each time. The concentration for half-maximal inhibition (IC50) in the assay on RWPE-1 is over 20 µM.

As for `C[C@@H]1C[C@@](C)(O)C[C@H]2c3cc(OCc4ccc(C(C)(C)C)cc4)c(OCc4ccc(C(C)(C)C)cc4)cc3CCN12`, the IC50 stood at 0.98 µM in the assay with MDA-MB-231; 0.91 µM in the assay on HeLa; 1.35 µM with K562; 1.11 µM with PC-3; 1.46 µM with DU-145; 2.61 µM with MCF7. Also, the half-maximal inhibitory concentration (IC50) in the assay on RWPE-1 amounted to 4.03 µM.

As for `C[C@@H]1C[C@H](O)C[C@H]2c3cc(OCc4ccccc4)c(OCc4ccccc4)cc3CCN12`, the IC50 was 7.22 µM in the assay on MDA-MB-231; 1.06 µM with HeLa; 3.26 µM in the assay with K562; 7.67 µM in the assay on PC-3; 1.95 µM in the assay on DU-145; 2.5 µM with MCF7.

For `COc1cc([C@@H]2C[C@H](O)C[C@H]3c4cc(OCc5ccccc5)c(OCc5ccccc5)cc4CCN23)cc(OC)c1OC`, the IC50 in the assay on MDA-MB-231, with HeLa, with K562, in the assay with PC-3, in the assay on DU-145 and in the assay with MCF7 was over 20 µM each time. Moreover, the IC50 in the assay with RWPE-1 is over 20 µM.

As for `CCOC1c2cc(OCc3cc(C)cc(C)c3)c(OCc3cc(C)cc(C)c3)cc2CCN1C(=O)OC(C)(C)C` (centres undefined), the IC50 in the assay with MDA-MB-231, in the assay with HeLa, in the assay on K562, in the assay with PC-3, in the assay on DU-145 and in the assay on MCF7 was over 20 µM in each case. Also, in the assay on RWPE-1, the half-inhibitory concentration (IC50) was over 20 µM.

Regarding `C[C@@H]1C[C@H](O)C[C@H]2c3cc(OCc4cc(F)cc(F)c4)c(OCc4cc(F)cc(F)c4)cc3CCN12`, the IC50 in the assay with MDA-MB-231 is 3.16 µM; in the assay on HeLa, 3.04 µM; in the assay with K562, 2.29 µM.

`CCCCCC[C@@H]1CC(=O)C[C@H]2c3cc(OCc4ccccc4)c(OCc4ccccc4)cc3CCN12` (relative stereo): the concentration for half-maximal inhibition (IC50) in the assay with MDA-MB-231, in the assay on HeLa, with K562, with PC-3, in the assay on DU-145 and with MCF7 was over 20 µM each time. The IC50 with RWPE-1 is over 20 µM.

As for `C[C@@H]1C[C@H](O)C[C@H]2c3cc(OCc4ccc(Br)cc4)c(OCc4ccc(Br)cc4)cc3CCN12`, the half-inhibitory concentration (IC50) in the assay with MDA-MB-231 amounted to 2.25 µM; with HeLa, 2.88 µM; in the assay on K562, 3.15 µM; in the assay with RWPE-1, 2.89 µM.

With `Cc1cc(C)cc(COc2cc3c(cc2OCc2cc(C)cc(C)c2)CN(C(=O)OC(C)(C)C)CC3)c1`, the half-inhibitory concentration (IC50) in the assay with MDA-MB-231, in the assay with HeLa, in the assay with K562, with PC-3, in the assay with DU-145 and with MCF7 was over 20 µM each time. Moreover, the IC50 in the assay with RWPE-1 was over 20 µM.

Regarding `O=C1C[C@@H](c2ccccc2)N2CCc3ccc(OCc4ccccc4)cc3[C@@H]2C1` (relative stereo), the half-maximal inhibitory concentration (IC50) in the assay with MDA-MB-231, with HeLa, in the assay with K562, in the assay on PC-3, in the assay on DU-145 and in the assay with MCF7 was over 20 µM each time. In the assay on RWPE-1, the IC50 is over 20 µM.

As for `O=C1C[C@@H](c2ccccc2)N2CCc3cc4c(cc3[C@@H]2C1)OCO4` (relative stereo), the IC50 with MDA-MB-231, in the assay on HeLa, with K562, with PC-3, in the assay with DU-145 and with MCF7 was over 20 µM in each case. For the same molecule, the half-inhibitory concentration (IC50) in the assay on RWPE-1 was over 20 µM.

As to `O[C@H]1C[C@@H](c2ccccc2)N2CCc3ccc(OCc4ccccc4)cc3[C@@H]2C1`, the IC50 in the assay on MDA-MB-231, in the assay on HeLa, in the assay with K562, with PC-3, with DU-145 and with MCF7 was over 20 µM throughout. In the assay on RWPE-1, the 50% inhibitory concentration (IC50) is over 20 µM.

As to `C[C@@H]1C[C@@H](O)C[C@H]2c3cc(OCc4cc(F)cc(F)c4)c(OCc4cc(F)cc(F)c4)cc3CCN12`, the IC50 came out at 2.11 µM in the assay with MDA-MB-231; 1.96 µM with HeLa; 1.89 µM with K562; 1.35 µM in the assay with PC-3; 1.88 µM in the assay with DU-145; 1.71 µM in the assay with MCF7. Further, in the assay on RWPE-1, the IC50 is 4.42 µM.

As for `O=[N+]([O-])c1ccc([C@@H]2C[C@H](O)C[C@H]3c4cc(OCc5ccccc5)c(OCc5ccccc5)cc4CCN23)cc1`, the half-inhibitory concentration (IC50) with MDA-MB-231, in the assay with HeLa, in the assay on K562, in the assay with PC-3, in the assay with DU-145 and in the assay on MCF7 was over 20 µM each time. Besides, the IC50 with RWPE-1 was over 20 µM.

As for `CCC[C@@H]1CC(=O)C/C=C(/CC)[C@H]2c3cc(OCc4ccccc4)c(OCc4ccccc4)cc3CCN12` (relative stereo), the half-inhibitory concentration (IC50) in the assay on MDA-MB-231, with HeLa, in the assay on K562, with PC-3, with DU-145 and in the assay with MCF7 was over 20 µM each time. The IC50 with RWPE-1 was over 20 µM.

For the molecule `CCC[C@@H]1C[C@@H](O)C[C@H]2c3cc(OCc4ccccc4)c(OCc4ccccc4)cc3CCN12`, the half-inhibitory concentration (IC50) stood at 2.57 µM with MDA-MB-231, 2.38 µM in the assay on HeLa and 2.32 µM with K562.

As to `Oc1cc2c(cc1O)[C@@H]1C[C@@H](O)C[C@@H](c3ccccc3)N1CC2`, the half-maximal inhibitory concentration (IC50) in the assay on MDA-MB-231, with HeLa, in the assay on K562, with PC-3, in the assay on DU-145 and in the assay with MCF7 was over 20 µM throughout. In addition, the IC50 with RWPE-1 is over 20 µM.

As to `C[C@@H]1C[C@H](O)C[C@H]2c3cc4c(cc3CCN12)OCO4`, the IC50 in the assay with MDA-MB-231, in the assay with HeLa, with K562, with PC-3, in the assay with DU-145 and in the assay with MCF7 was over 20 µM each time. Also, the IC50 in the assay with RWPE-1 is over 20 µM.

For the molecule `CC[C@@H]1C[C@H](O)C[C@H]2c3cc(OCc4ccccc4)c(OCc4ccccc4)cc3CCN12`, the IC50 was found to be 10.2 µM in the assay with MDA-MB-231; 5.27 µM in the assay with HeLa; 3.81 µM in the assay with K562; 3.52 µM with PC-3; 3.37 µM in the assay with DU-145; 3.02 µM with MCF7.

Regarding `CCC[C@@H]1C[C@H](O)C[C@H]2c3cc(OCc4ccccc4)c(OCc4ccccc4)cc3CCN12`, the IC50 in the assay with MDA-MB-231 is 6.72 µM; in the assay on HeLa, 5.49 µM; with K562, 3.88 µM.

Consider `CCC[C@@H]1C[C@@H](O)/C=C\C(CC)[C@H]2c3cc(OCc4ccccc4)c(OCc4ccccc4)cc3CCN12` (some centres undefined), for which the IC50 with MDA-MB-231 was found to be 2.72 µM; with HeLa, 3.43 µM; with K562 it was 5.61 µM.

For `C[C@@H]1C[C@H](O)C[C@H]2c3cc(OCc4ccc(C(C)(C)C)cc4)c(OCc4ccc(C(C)(C)C)cc4)cc3CCN12`, the IC50 in the assay with MDA-MB-231 came to 1.46 µM; in the assay on HeLa it was 2.56 µM; in the assay on K562, 2.88 µM.

For `CCC[C@@H]1C[C@@](C)(O)C[C@H]2c3cc(OCc4ccccc4)c(OCc4ccccc4)cc3CCN12`, the IC50 amounted to 2.37 µM in the assay on MDA-MB-231, 6.34 µM in the assay with HeLa and 6.81 µM in the assay with K562.

For `CC1(C)C[C@@H](O)C[C@H]2c3cc(OCc4ccccc4)c(OCc4ccccc4)cc3CCN21` (relative stereo), the results for the half-maximal inhibitory concentration (IC50) with MDA-MB-231, with HeLa and in the assay on K562 were 5.01 µM, 7.22 µM and 5.44 µM, respectively.

In the case of `C[C@@]1(O)C[C@@H](c2ccccc2)N2CCc3cc(OCc4ccccc4)c(OCc4ccccc4)cc3[C@@H]2C1`, the IC50 in the assay on MDA-MB-231 worked out at 5.48 µM; in the assay with HeLa it was 6.57 µM; with K562 it was 1.98 µM; in the assay on DU-145, 11.6 µM; with MCF7, 9.2 µM; in the assay with RWPE-1, 2.02 µM.

`C[C@@H]1C[C@@](C)(O)C[C@H]2c3cc(OCc4ccccc4)c(OCc4ccccc4)cc3CCN12`: the half-maximal inhibitory concentration (IC50) with MDA-MB-231 was determined as 6.47 µM; in the assay with HeLa it was 5.21 µM; in the assay with PC-3, 2.6 µM; with DU-145, 2.11 µM; with MCF7, 1.39 µM.

For `C[C@@H]1CC(=O)C[C@H]2c3cc(OCc4ccccc4)c(OCc4ccccc4)cc3CCN12` (relative stereo), the IC50 in the assay on MDA-MB-231 was 2.52 µM; in the assay on HeLa, 2.99 µM; in the assay with K562, over 20 µM; in the assay on PC-3, 2.27 µM; in the assay with DU-145, 4.25 µM; in the assay with MCF7 it was 2.23 µM.
